ChEMBL document CHEMBL2417474, “Synthesis, antiproliferative and anti-inflammatory activities of some novel 6-aryl-2-(p-(methanesulfonyl)phenyl)-4,5-dihydropyridazi-3(2H)-ones” (Eur J Med Chem, 2013)

Experiments:
Format in all cases: functional
MDA-MB-231 [1] = assay: Growth inhibition of human MDA-MB-231 cells after 48 hrs by sulforhodamine B assay; details: MDA-MB-231, 48 h
In short: (§1)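 NCI 60-cell-line panel grown in RPMI-type medium with 5% fetal calf serum and 2 mM L-glutamine. Cells preincubated 24 h, then exposed continuously for 48 h to compound in DMSO at 10^-4 to 10^-8 M (five 10-fold levels). Growth read by SRB protein stain. GI50 is the concentration giving a 50% reduction in net protein increase relative to control cells.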

OVCAR-4 [2] = assay: Growth inhibition of human OVCAR4 cells assessed as cell growth at 10 uM after 48 hrs by sulforhodamine B assay; details: OVCAR-4, 48 h, read-out: Activity
MDA-MB-231 [3] = assay: Growth inhibition of human MDA-MB-231 cells assessed as cell growth at 10 uM after 48 hrs by sulforhodamine B assay; details: MDA-MB-231, 48 h, read-out: Activity
TK-10 = assay: Growth inhibition of human TK10 cells after 48 hrs by sulforhodamine B assay; details: TK-10, 48 h
In short: (§2)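 NCI 60-line panel. Cells were grown in medium with 5% fetal calf serum and 2 mM L-glutamine and preincubated 24 h in plates. Compound in DMSO was added at 10^-4 to 10^-8 M (five 10-fold levels), with continuous exposure for 48 h. Growth was read by SRB protein staining. GI50 is the concentration giving 50% reduction in net protein increase versus control cells.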

HCT-116 = assay: Growth inhibition of human HCT116 cells assessed as cell growth at 10 uM after 48 hrs by sulforhodamine B assay; details: HCT-116, 48 h, read-out: Activity
SK-MEL-2 = assay: Growth inhibition of human SK-MEL-2 cells after 48 hrs by sulforhodamine B assay; details: SK-MEL-2, 48 h
In short: (§3)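 NCI 60-cell-line panel. Cells were grown in medium with 5% fetal calf serum and 2 mM L-glutamine, then preincubated 24 h in plates. Compounds were added from DMSO at five 10-fold concentrations from 100 to 0.01 µM and left on cells continuously for 48 h. Cell growth was read by sulforhodamine B protein stain. GI50 is the concentration that halves net protein increase relative to control cells.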

SK-MEL-28 = assay: Growth inhibition of human SK-MEL-28 cells after 48 hrs by sulforhodamine B assay; details: SK-MEL-28, 48 h; in short: as §3
MDA-MB-435 = assay: Growth inhibition of human MDA-MB-435 cells after 48 hrs by sulforhodamine B assay; details: MDA-MB-435, 48 h; in short: as §3
DU-145 = assay: Growth inhibition of human DU145 cells after 48 hrs by sulforhodamine B assay; details: DU-145, 48 h; in short: as §1
HOP-92 = assay: Growth inhibition of human HOP92 cells assessed as cell growth at 10 uM after 48 hrs by sulforhodamine B assay; details: HOP-92, 48 h, read-out: Activity
CAKI-1 = assay: Growth inhibition of human CAKI-1 cells after 48 hrs by sulforhodamine B assay; details: CAKI-1, 48 h; in short: as §1
LOX IMVI [4] = assay: Growth inhibition of human LOXIMVI cells after 48 hrs by sulforhodamine B assay; in short: as §1
UACC-257 = assay: Growth inhibition of human UACC257 cells after 48 hrs by sulforhodamine B assay; details: UACC-257, 48 h; in short: as §2
Rattus norvegicus = assay: Antiinflammatory activity in Wistar rat assessed as inhibition of carrageenan-induced paw edema at 0.05 mmol/kg, po administered 30 mins prior challenge measured after 3 hrs
In short: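 Wistar rats of either sex, 150–175 g, fasted 16 h, 6 per group. Dosed orally at 0.05 mmol/kg, suspended in 1% CMC in water (10 ml/kg). 30 min later, 0.1 ml of 1% carrageenan in saline injected subplantar into the left hind paw. Paw volume read by plethysmometer at 0, 3 and 5 h. % inhibition = (1 − Vt/Vc) × 100 against the vehicle group.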

PC-3 = assay: Growth inhibition of human PC3 cells assessed as cell growth at 10 uM after 48 hrs by sulforhodamine B assay; details: PC-3, 48 h, read-out: Activity
OVCAR-4 [5] = assay: Growth inhibition of human OVCAR4 cells after 48 hrs by sulforhodamine B assay; details: OVCAR-4, 48 h; in short: as §3
OVCAR-3 = assay: Growth inhibition of human OVCAR3 cells after 48 hrs by sulforhodamine B assay; details: OVCAR-3, 48 h; in short: as §3
UACC-62 = assay: Growth inhibition of human UACC62 cells after 48 hrs by sulforhodamine B assay; details: UACC-62, 48 h; in short: as §2
SK-MEL-5 = assay: Growth inhibition of human SK-MEL-5 cells assessed as cell growth at 10 uM after 48 hrs by sulforhodamine B assay; details: SK-MEL-5, 48 h, read-out: Activity
T47D = assay: Growth inhibition of human T47D cells assessed as cell growth at 10 uM after 48 hrs by sulforhodamine B assay; details: read-out: Activity
In short: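 Single-dose NCI screen. Tumor lines were cultured in medium with 5% fetal calf serum and 2 mM L-glutamine, preincubated 24 h, then given compound in DMSO. After 48 h continuous exposure, cell growth was estimated by sulforhodamine B protein assay.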

LOX IMVI [6] = assay: Growth inhibition of human LOXIMVI cells assessed as cell growth at 10 uM after 48 hrs by sulforhodamine B assay; details: read-out: Activity
MCF7 = assay: Growth inhibition of human MCF7 cells assessed as cell growth at 10 uM after 48 hrs by sulforhodamine B assay; details: MCF7, 48 h, read-out: Activity
SN12C = assay: Growth inhibition of human SN12C cells assessed as cell growth at 10 uM after 48 hrs by sulforhodamine B assay; details: read-out: Activity
RXF 393 = assay: Growth inhibition of human RXF393 cells assessed as cell growth at 10 uM after 48 hrs by sulforhodamine B assay; details: RXF 393, 48 h, read-out: Activity
HT-29 = assay: Growth inhibition of human HT-29 cells after 48 hrs by sulforhodamine B assay; details: HT-29, 48 h; in short: as §1
UO-31 = assay: Growth inhibition of human UO31 cells after 48 hrs by sulforhodamine B assay; details: UO-31, 48 h; in short: as §2
SNB-19 = assay: Growth inhibition of human SNB19 cells after 48 hrs by sulforhodamine B assay; details: SNB-19, 48 h; in short: as §3
SF-539 = assay: Growth inhibition of human SF539 cells assessed as cell growth at 10 uM after 48 hrs by sulforhodamine B assay; details: SF-539, 48 h, read-out: Activity
[7] = read-out: LC50 (the source's name)

CCc1ccc(C2=NN(c3ccc(S(C)(=O)=O)cc3)C(=O)CC2)cc1
GI50 (MDA-MB-231 [1]): 3.46 µM | LC50 (MDA-MB-231 [1]): > 100 µM | TGI (MDA-MB-231 [1]): > 100 µM | growth at 10 µM (OVCAR-4 [2]): 76.2% | growth at 10 µM (MDA-MB-231 [3]): 55.5% | GI50 (TK-10): 8.31 µM | TGI (TK-10): > 100 µM | CC50 (TK-10; [7]): > 100 µM | growth at 10 µM (HCT-116): 15.7% | GI50 (SK-MEL-2): 0.9 µM | LC50 (SK-MEL-2): > 100 µM | TGI (SK-MEL-2): > 100 µM | GI50 (SK-MEL-28): 1.84 µM | TGI (SK-MEL-28): > 100 µM | CC50 (SK-MEL-28; [7]): > 100 µM | GI50 (MDA-MB-435): 0.22 µM | LC50 (concentration killing 50% of starting cells) (MDA-MB-435): > 100 µM | TGI (MDA-MB-435): 0.74 µM | GI50 (DU-145): 5.66 µM | TGI (DU-145): > 100 µM | CC50 (DU-145; [7]): > 100 µM | growth at 10 µM (HOP-92): 68.6% | GI50 (CAKI-1): 1 µM | LC50 (lethal concentration, 50% cell kill) (CAKI-1): > 100 µM | TGI (CAKI-1): 8.22 µM | GI50 (LOX IMVI [4]): 3.5 µM | TGI (LOX IMVI [4]): > 100 µM | CC50 (LOX IMVI [4]; [7]): > 100 µM | GI50 (UACC-257): 3.3 µM | LC50 (concentration killing 50% of cells) (UACC-257): > 100 µM | TGI (UACC-257): 61.5 µM | inhibition in vivo at 50 µmol/kg (Rattus norvegicus): 46.7% | growth at 10 µM (PC-3): 56.6% | GI50 (OVCAR-4 [5]): 0.01 µM | LC50 (OVCAR-4 [5]): > 100 µM | TGI (OVCAR-4 [5]): > 100 µM | GI50 (OVCAR-3): 0.93 µM | LC50 (lethal concentration, 50% net cell kill) (OVCAR-3): > 100 µM | GI50 (UACC-62): 0.78 µM | LC50 (50% net cell kill concentration) (UACC-62): > 100 µM | TGI (UACC-62): > 100 µM | growth at 10 µM (SK-MEL-5): 10.7% | growth at 10 µM (T47D): 41.4% | growth at 10 µM (LOX IMVI [6]): 35% | growth at 10 µM (MCF7): 26% | growth at 10 µM (SN12C): 31.4% | growth at 10 µM (RXF 393): 27.4% | GI50 (HT-29): 0.41 µM | LC50 (50% lethal concentration) (HT-29): > 100 µM | TGI (HT-29): 12.1 µM | GI50 (UO-31): 5.23 µM | LC50 (concentration killing 50% of cells) (UO-31): > 100 µM | TGI (UO-31): > 100 µM | GI50 (SNB-19): 0.13 µM | TGI (SNB-19): > 100 µM | CC50 (SNB-19; [7]): > 100 µM | growth at 10 µM (SF-539): 15.1%

O=c1[nH]cc(F)c(=O)[nH]1 [FLUOROURACIL]
GI50 (MDA-MB-231 [1]): 6.6 µM | GI50 (TK-10): 1.12 µM | GI50 (SK-MEL-2): 56.7 µM | GI50 (SK-MEL-28): 1.03 µM | GI50 (MDA-MB-435): 0.07 µM | GI50 (DU-145): 0.36 µM | GI50 (CAKI-1): 0.07 µM | GI50 (LOX IMVI [4]): 0.24 µM | GI50 (UACC-257): 3.55 µM | GI50 (OVCAR-4 [5]): 4.43 µM | GI50 (OVCAR-3): 0.01 µM | GI50 (UACC-62): 0.52 µM | GI50 (HT-29): 0.17 µM | GI50 (UO-31): 1.42 µM | GI50 (SNB-19): 3.81 µM
